# Screening results deposited in PubChem BioAssay by Broad Institute.
# The list is not random: actives were taken first. Their share in the collection is about 3.7%.
# FGF22 binding = FGF22 (human) thermal shift binding. recombinant FGF22 thermal shift, SYPRO orange fluorescence; percent of sucrose octasulfate shift, DMSO zero. activity (Tm shift, normalised), % at 9.99 µM. AID 651658. 1.5% of 340,000 active;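 active = mean Tm shift, scaled 0 neutral to 100 positive control, at about 1.3% or above, every replicate too, limit read from the data; inconclusive = no clear call, values can overlap the other calls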
# Target sequence (Q9HCT0 whole entry, looked up): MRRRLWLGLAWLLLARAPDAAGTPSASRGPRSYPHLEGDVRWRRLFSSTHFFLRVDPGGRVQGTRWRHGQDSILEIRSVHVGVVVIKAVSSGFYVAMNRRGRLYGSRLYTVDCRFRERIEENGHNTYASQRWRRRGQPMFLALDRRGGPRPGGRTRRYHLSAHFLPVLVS
# ERAP1 HTS inh = ERAP1 (human) enzyme inhibition. inhibition, % at 10.7 µM. AID 652197. recombinant ERAP1, Leu-AMC fluorescence, 60 min. 0.15% of 340,000 active. Q9NZ08;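 active = mean replicate inhibition of at least 30%, or all replicates individually reaching that 30% level; inactive = mean below 30% and not every replicate reaching it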;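 note: 0% = neutral control wells and 100% = L-leucinethiol positive control wells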
# CFTR F508del cor = correctors of CFTR F508del function in bronchial epithelial cells; CFBE cells, YFP halide quenching; stimulated with forskolin plus potentiator P3; % fluorescence drop versus neutral controls; activity (quench increase), % at 7.58 µM; 0.36% of 350,000 active; AID 720511;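 active = mean added fluorescence quench of at least 8% versus neutral control, with both replicates also reaching 8%; inconclusive = only one of the mean or replicate conditions met; inactive = mean below 8% and not both replicates reaching 8%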;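 note: cells transiently co-express mutant CFTR-F508del with the halide-sensitive YFP; corrector assay measuring rescue of mutant channel to the surface after 24 h compound exposure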
# DENV2 CPE rescue = protects cells from dengue virus 2 cytopathic effect. DENV2-infected cells, cytopathic effect rescue, plate reader. AID 651640. CPE inhibition, % at 9.99 µM. 1.7% of 350,000 active; in the data active = CPE inhibition above about 20%, passing the limit was not always enough; inconclusive = no clear call, values can overlap the other calls; tested in BHK-21 cells;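 note: 0% = median of neutral control wells and 100% = median of positive control wells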
# E-selectin induc = induces E-selectin expression in human endothelial cells; AID 686992; 0.37% of 260,000 active; activation, % at 7.58 µM; HUVEC E-selectin immunofluorescence imaging; normalized: neutral wells 0, TNF-alpha wells 100; P16581;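 active = mean E-selectin-positive cell signal at least 10% of the positive control, reached in at least 60% of replicates, without over 20% cell loss; inconclusive = no rule given, readout overlaps actives, possibly toxicity-flagged; inactive = the rest, including those meeting only one limit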
#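 Assay system: HUVEC, human umbilical vein endothelial cells / Amount: 3,000 HUVEC/well / Controls: TNF-alpha positive control, DMSO neutral control / Compound dosing: single concentration / Medium: EGM-2 over gelatin coat / Evaluation: percent E-selectin-positive cells / Signal: immunofluorescence imaging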
# * = called active by the depositor; u = inconclusive; x = no result given.
SMILES,FGF22 binding,ERAP1 HTS inh,CFTR F508del cor,DENV2 CPE rescue,E-selectin induc
O=C(CCl)Nc1cccc(S(=O)(=O)NC2=NCCCCC2)c1,0,-2,-5,-1,3
COc1ccc(NC(=O)Nc2ccc3c(c2)C(=O)N([C@@H](C)CO)C[C@@H](C)[C@@H](CN(C)C(=O)c2ccccc2)OCCCC[C@@H](C)O3)cc1,0,-1,0,-6,0
NC(=O)C1CCN(C(=O)C2CC(=O)N(c3ccc4c(c3)OCCO4)C2)CC1 (configuration not stated),0,2,0,24*,3
CCCNC(=O)N1C[C@@H]2[C@H](c3ccccc31)[C@H](CO)N2C(=O)c1ccccc1,x,x,-2,x,0
C[C@H]1C[C@H]2[C@@H]3CCC4=CC(=O)C=C[C@]4(C)[C@@]3(F)[C@@H](O)C[C@]2(C)[C@@]1(O)C(=O)CO,0,0,10*,-7,2
C[C@@H]1CCCCO[C@H](CN(C)S(=O)(=O)c2ccc(Cl)cc2)[C@@H](C)CN([C@H](C)CO)C(=O)c2cc(NC(=O)Nc3ccc(F)cc3)ccc2O1,0,0,1,8,x
CO[C@H]1CN(C)C(=O)c2ccc(NC(=O)Nc3ccc(Cl)cc3)cc2OC[C@H](C)N(C)C[C@H]1C,0,-4,x,27*,0
O=C(C[C@H]1C[C@@H]2c3cc(NC(=O)NC4CCCC4)ccc3O[C@@H]2[C@H](CO)O1)NCc1cccnc1,0,0,-2,13,0
O=C(c1cccc(F)c1)N1C[C@H]2[C@@H](c3ccccc31)[C@H](CO)N2C(=O)C1CCCCC1,x,-3,-1,14,0
CCOC(=O)c1sc(NC(=O)c2c(CC)noc2C)nc1C,1,-1,14*,-4,0
COc1ccc(C2C(CN3CCOCC3)C(=O)N2c2ccccc2)cc1 (configuration not stated),0,1,-1,1,x
CC1CCCC(C)N1C(=O)COC(=O)c1ccc(Br)c(S(=O)(=O)N2CCOCC2)c1 (configuration not stated),0,0,-1,-15,0
C[C@H]1CN([C@@H](C)CO)C(=O)c2cc(NC(=O)Cn3cnnn3)ccc2O[C@H]1CN(C)Cc1ccncc1,0,-3,1,u,0
C[C@@H]1CN([C@@H](C)CO)C(=O)c2cc(NS(=O)(=O)c3ccc(F)cc3)ccc2O[C@@H](C)CCCCO[C@H]1CN(C)S(=O)(=O)c1cccs1,0,-1,-1,-13,x
Cc1ccc(NS(=O)(=O)c2cccc(C(=O)NCC(c3cccs3)N(C)C)c2)cc1 (configuration not stated),43*,3,2,-7,x
O=C(C1CCCCC1)N1CC2(C1)[C@H](c1ccccc1)[C@@H](CO)N2CC1CCCC1,x,0,-3,13,0
COc1ccc(CCNC(=O)CSC2=NS(=O)(=O)c3cc(F)ccc3N2)cc1OC,0,-9,x,-7,x
O=C(NCCN1CCOCC1)c1ccccc1Cl,0,-1,1,-2,0
CN(CC(=O)Nc1c(Cl)cccc1Cl)C(=O)c1ccc(NS(=O)(=O)c2ccc3[nH]c(=O)[nH]c3c2)cc1,0,0,-1,40*,x
COc1cc2c(cc1OC)C(c1ccc3c(c1)OCO3)CC(=O)N2 (configuration not stated),0,-4,-1,2,x
O=C(Nc1ccc(F)cc1)c1ccccc1,x,-2,-1,1,x
COc1ccc(C(=O)NCCN2CCOCC2)c(OC)c1,44*,-5,-3,10,-1
C[C@@H]1CN([C@H](C)CO)C(=O)c2cc(C3=CCCC3)cnc2O[C@H]1CN(C)C(=O)Nc1ccccc1,0,1,2,-5,49*
CCc1ccccc1N(C)S(=O)(=O)c1ccc(-c2cc(C)no2)s1,0,0,8.2*,-6,0
CC1=CN2C(=NC(=O)CC2(C)C(=O)N(CC(=O)NC2CCCC2)Cc2ccccc2)C=C1 (configuration not stated),0,3,0,0,0
SMILES,FGF22 binding,ERAP1 HTS inh,CFTR F508del cor,DENV2 CPE rescue,E-selectin induc
CCOC(=O)CNC(=O)N(C)[C@H]1C[C@H]2c3[nH]c4ccccc4c3CCN2C(=O)[C@H]1[C@H](C)O,0,-98,0,24*,0
C[C@H](CO)N1C[C@H](C)[C@H](CN(C)Cc2ccncc2)Oc2ccc(NC(=O)Cc3ccccc3)cc2CC1=O,0,-1,1,0,14
C[C@H](CO)N1C[C@H](C)[C@@H](CN(C)CC2CC2)Oc2c(NC(=O)Nc3ccc(C(F)(F)F)cc3)cccc2C1=O,0,-17,2,-2,-10
O=C(Cn1cc(COc2c(Br)cc(F)cc2Br)nn1)c1ccc(O)cc1,0,1,0,-6,0
COc1ccc(S(=O)(=O)N(C)C[C@@H]2Oc3c(NS(=O)(=O)c4ccc(F)cc4)cccc3C(=O)N([C@H](C)CO)C[C@H]2C)cc1,0,x,1,5,-3
O=C(C1CCCCC1)N1CC2(C1)[C@@H](c1ccccc1)[C@@H](CO)N2Cc1nccs1,x,1,3,28*,0
COCC(=O)N1C[C@H]2[C@@H](c3ccccc31)[C@@H](CO)N2C(=O)C1CCCCC1,0,-2,0,16,0
C[n+]1cccc(C(=O)N/N=C/c2ccc3c(c2)OCO3)c1,1,46*,-1,1,0
CCC(=O)N1C[C@H](C)[C@H](OC)CN(C)C(=O)c2ccc(NC(=O)C3CC3)cc2OC[C@H]1C,0,-2,1,9,0
Nc1cccc(Oc2c(F)c(F)c(Oc3cccc(N)c3)c(F)c2F)c1,0,-1,-3,9,12
COc1cc(NC(=S)NCc2cccnc2)cc(OC)c1OC,0,6,x,4,27*
C[C@@H]1CN([C@@H](C)CO)C(=O)c2cc(NS(=O)(=O)c3ccc(Cl)cc3)ccc2O[C@@H](C)CCCCO[C@H]1CN(C)S(=O)(=O)c1cccs1,-1,-1,1,36*,x
C[C@@H]1CN([C@H](C)CO)C(=O)c2cc(NC(=O)Nc3ccc(C(F)(F)F)cc3)ccc2O[C@@H]1CN(C)Cc1ccncc1,0,-3,0,57*,x
CC(C)NC(=O)Nc1ccc2c(c1)C(=O)N([C@@H](C)CO)C[C@@H](C)[C@@H](CN(C)Cc1ccc(C(F)(F)F)cc1)OCCCC[C@@H](C)O2,0,3,3,56*,x
CC(CCC(C)OC(=O)c1ccccc1C(=O)O)OC(=O)c1ccccc1C(=O)O (configuration not stated),0,1,-2,4,x
CN(C)C(=O)C[C@@H]1CC[C@H]2[C@@H](COC[C@H](O)CN2Cc2ccc(C(F)(F)F)cc2)O1,0,x,0,0,0
C[C@@H]1CN([C@@H](C)CO)C(=O)c2cc(NC(=O)CCCN(C)C)ccc2O[C@@H]1CN(C)Cc1ccccc1,0,1,-2,30*,0
C/C=C/c1ccc([C@@H]2[C@@H](CO)N3C(=O)CN(C(=O)c4cnccn4)C[C@@H]23)cc1,x,-1,1,59*,0
CCC(=O)N1C[C@H](C)[C@H](OC)CN(C)C(=O)c2cc(NC(=O)COC)ccc2OC[C@H]1C,0,-2,0,21*,0
COCCNC(=O)C[C@H]1CC[C@@H]2[C@@H](COc3ccc(NC(=O)Nc4ccccc4)cc3C(=O)N2C)O1,0,0,-1,3,0
Cc1noc(C)c1S(=O)(=O)Nc1cccc2c1O[C@@H](CN(C)C(=O)Nc1ccc(F)cc1)[C@@H](C)CN([C@@H](C)CO)C2=O,0,9,0,-6,0
